Measured values reported in ChEMBL document CHEMBL4130351, “Novel pyrazolopyrimidines: Synthesis, in vitro cytotoxic activity and mechanistic investigation” (Eur J Med Chem, 2017).

Legend:
MCF7 = assay: Cytotoxicity against human MCF7 cells assessed as reduction in cell viability after 72 hrs by MTT assay; type: functional, cell-based; details: MCF7, 72 h
Procedure, shortened: (§1)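 MCF-7 and HepG2 cells in exponential growth were trypsinized and seeded at 1000–2000 cells/well, then incubated 24 h at 37 °C. Compound exposure was 72 h at 0.1, 10, 100 and 1000 μM. Cells took up 5% MTT for 2 h, and formazan was dissolved in acidified isopropanol for 30 min at room temperature. A570 was read, viability expressed as % of control, and IC50 obtained by curve fitting.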

HepG2 = assay: Cytotoxicity against human HepG2 cells assessed as reduction in cell viability after 72 hrs by MTT assay; type: functional, cell-based; details: HepG2, 72 h; procedure, shortened: as §1

Row | Compound | IC50 (MCF7) | IC50 (HepG2)
1 | N#Cc1cnn(-c2ccc(S(N)(=O)=O)cc2)c1N | > 100 µM | > 100 µM
2 | NS(=O)(=O)c1ccc(-n2ncc3c(=O)[nH]c(-c4ccccc4)nc32)cc1 | > 100 µM | 77.6 µM
3 | NS(=O)(=O)c1ccc(-n2ncc3c(=O)[nH]c(-c4ccc(F)cc4)nc32)cc1 | 38 µM | 2.66 µM
4 | NC(=O)c1cnn(-c2ccc(S(N)(=O)=O)cc2)c1N | > 100 µM | > 100 µM
5 | NS(=O)(=O)c1ccc(-n2ncc3c(=O)[nH]c(-c4ccc(Cl)cc4)nc32)cc1 | 2.5 µM | 23.9 µM
